# According to ChEMBL document CHEMBL1142352, “Chemical resolution of +/- -calanolide A, +/- -cordatolide A and their 11-demethyl analogues” (Bioorg Med Chem Lett, 2008):
# How the values were obtained:
# [1] = test system: Human immunodeficiency virus 1; assay: Antiviral activity against HIV1 at 1.0 uM by luciferase assay; type: functional; conditions: for inhibition at 1 µM: Human immunodeficiency virus 1
# Method in brief: (§1)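 Pseudotyped HIV-1 assay: drug was serially diluted from 10 µM down to 0.1 nM and tested against 100 TCID50 of HIV ADA infecting TZM CD4+ CCR5+ cells. Infection was read on day 3 post-infection as reporter luciferase activity using a commercial kit, and results are given as percent inhibition. Controls were infected cells without drug, a pseudovirus with a non-specific envelope, and an RT inhibitor.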
# Vero [2] = assay: Cytotoxicity against african green monkey Vero cells at 1.0 uM; type: cell-based; conditions: chlorocebus sabaeus
# Method in brief: (§2)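 Microtiter cytotoxicity assay run in parallel on Vero and TZM CD4+ CCR5+ cells. Serially diluted drug was applied, and viability was measured with a commercial cell viability assay. Values are reported as percent reduction in cell viability.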
# [3] = test system: Human immunodeficiency virus 1; assay: Antiviral activity against HIV1 at 10 uM by luciferase assay; type: functional; conditions: for inhibition at 10 µM: Human immunodeficiency virus 1; method in brief: as §1
# Vero [4] = assay: Cytotoxicity against african green monkey Vero cells at 10 uM; type: cell-based; conditions: chlorocebus sabaeus; method in brief: as §2
# [5] = test system: Mycobacterium tuberculosis; assay: Antimicrobial activity against Mycobacterium tuberculosis; type: functional
Compound,inhibition at 1 µM [1] [%],Activity (Vero [2]) [%],inhibition at 10 µM [3] [%],Activity (Vero [4]) [%],MIC [5] [mg/L],Inhibition [3] [%],Inhibition [1] [%]
Cc1cc(=O)oc2c3c(c4c(c12)OC(C)(C)C=C4)O[C@@H](C)[C@H](C)[C@H]3O [(-)-CORDATOLIDE A],0,0,0,0,–,–,–
CCCc1cc(=O)oc2c3c(c4c(c12)OC(C)(C)C=C4)O[C@H](C)C[C@@H]3O [(+)-11-DEMETHYL CALANOLIDE A],75,0,98,54,–,–,–
CCCc1cc(=O)oc2c3c(c4c(c12)OC(C)(C)C=C4)O[C@@H](C)[C@H](C)[C@H]3O [(-)-CALANOLIDE A],67,0,97,0,–,–,–
CCCc1cc(=O)oc2c3c(c4c(c12)OC(C)(C)C=C4)O[C@@H](C)C[C@H]3O [(-)-11-DEMETHYL CALANOLIDE A],0,0,0,0,–,–,–
Cc1cc(=O)oc2c3c(c4c(c12)OC(C)(C)C=C4)O[C@H](C)[C@@H](C)[C@@H]3O [(+)-CORDATOLIDE A],44,0,85,0,–,–,–
CCCc1cc(=O)oc2c3c(c4c(c12)OC(C)(C)C=C4)O[C@H](C)[C@@H](C)[C@@H]3O [CALANOLIDE A],86,1,–,6,3.13,98,–
CCCc1cc(=O)oc2c3c(c4c(c12)OC(C)(C)C=C4)O[C@H](C)[C@@H](C)[C@@H]3O (racemic) [CALANOLIDE A],–,0,97,0,–,–,81
Cc1cc(=O)oc2c3c(c4c(c12)OC(C)(C)C=C4)O[C@@H](C)C[C@H]3O [(-)-11-DEMETHYL CORDATOLIDE A],0,0,0,0,–,–,–
Cc1cc(=O)oc2c3c(c4c(c12)OC(C)(C)C=C4)O[C@H](C)C[C@@H]3O [(+)-11-DEMETHYL CORDATOLIDE A],0,0,0,0,–,–,–
